From ChEMBL document CHEMBL4765291, “Design, synthesis and biological evaluation of novel 3,4-dihydro-2(1H)-quinolinone derivatives as potential chitin synthase inhibitors and antifungal agents” (Eur J Med Chem, 2020)
Converted amounts (≈) assume the structure as drawn.

Legend:
Candida tropicalis = assay: Inhibition of Candida tropicalis ATCC 750 chitin synthase at 300 ug/ml using UDP-GlcNAc as substrate relative to control; details: dose 300.0 µg/ml
Method in brief: (§1)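 Chitin synthase prepared from C. tropicalis ATCC 750 by low- and high-speed centrifugation. DMSO stocks (10 mg/mL) diluted in 50 mM Tris-HCl pH 7.5; test concentrations 300–9.375 µg/mL. Chitin synthesized in WGA-coated wells, bound with WGA-HRP, washed, developed with TMB/H2O2, stopped with 2 M H2SO4, OD read. Duplicate; polyoxin B positive control.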

Candida albicans [1] = assay: Antifungal activity against Candida albicans ATCC 76615 incubated for 48 hrs by two-fold broth dilution analysis; assay type: functional
Method in brief: (§2)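 Stock solutions in DMSO, diluted to 0.25–512 µg/mL; two-fold serial broth dilution in 96-well plates. Fungi grown on modified Sabouraud chloramphenicol agar (1% peptone, 2% glucose, […]). Incubated 48 h at 37 °C, then MIC (µg/mL) recorded. Fluconazole and polyoxin B as positive controls; each group tested in triplicate.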

Escherichia coli = assay: Antibacterial activity against Escherichia coli JM 109
Bacillus subtilis = assay: Antibacterial activity against Bacillus subtilis ATCC 6633; assay type: functional
Method in brief: (§3)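 Two-fold serial broth dilution in 96-well plates following National Committee standards; compounds tested at different concentrations. Medium: beef extract peptone (1% peptone, 0.3% beef extract, 0.5% NaCl). Incubation 18–24 h. MIC recorded; streptomycin and norfloxacin as control drugs; each group tested in triplicate.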

Pseudomonas aeruginosa = assay: Antibacterial activity against Pseudomonas aeruginosa ATCC 9027; assay type: functional; method in brief: as §3
Proteus vulgaris = assay: Antibacterial activity against Bacillus proteus ATCC 8427; assay type: functional; method in brief: as §3
Candida albicans [2] = assay: Antifungal activity against Candida albicans ATCC 90023 incubated for 48 hrs by two-fold broth dilution analysis; assay type: functional; method in brief: as §2
Aspergillus fumigatus = assay: Antifungal activity against Aspergillus fumigatus GIMCC 3.19 incubated for 48 hrs by two-fold broth dilution analysis; assay type: functional; method in brief: as §2
Cryptococcus neoformans = assay: Antifungal activity against Cryptococcus neoformans ATCC 32719 incubated for 48 hrs by two-fold broth dilution analysis; assay type: functional; method in brief: as §2
Staphylococcus aureus [3] = assay: Antibacterial activity against Staphylococcus aureus ATCC 25923; assay type: functional; method in brief: as §3
[4] = Inhibition of Candida tropicalis ATCC 750 chitin synthase using UDP-GlcNAc as substrate; method in brief: as §1
Aspergillus flavus = assay: Antifungal activity against Aspergillus flavus ATCC 16870 incubated for 48 hrs by two-fold broth dilution analysis; assay type: functional; method in brief: as §2
Staphylococcus aureus [5] = assay: Antibacterial activity against methicillin-resistant Staphylococcus aureus N. 315; assay type: functional
Method in brief: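 Two-fold serial broth dilution in 96-well plates per national clinical standard; beef extract peptone medium (1% peptone, 0.3% beef extract, 0.5% NaCl, […]). Compounds from DMSO stock diluted to test concentrations; incubation 18–24 h. MIC recorded; each group tested independently in triplicate.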

| Structure (SMILES) | inhibition (Candida tropicalis) [%] | MIC (Candida albicans [1]) [µg/mL] | MIC (Escherichia coli) [µg/mL] | MIC (Bacillus subtilis) [µg/mL] | MIC (Pseudomonas aeruginosa) [µg/mL] | MIC (Proteus vulgaris) [µg/mL] | MIC (Candida albicans [2]) [µg/mL] | MIC (Aspergillus fumigatus) [µg/mL] | MIC (Cryptococcus neoformans) [µg/mL] | MIC (Staphylococcus aureus [3]) [µg/mL] | IC50 [4] [µM] | MIC (Aspergillus flavus) [µg/mL] | MIC (Staphylococcus aureus [5]) [µg/mL] |
| --- | --- | --- | --- | --- | --- | --- | --- | --- | --- | --- | --- | --- | --- |
| O=C(/C=C/C(=O)NC1Cc2ccccc2NC1=O)Nc1ccc([N+](=O)[O-])cc1 (centres undefined) | 65.2 | 8 (≈ 21 µM) | 256 (≈ 673 µM) | 256 (≈ 673 µM) | 512 (≈ 1350 µM) | 256 (≈ 673 µM) | 2 (≈ 5.26 µM) | 4 (≈ 10.5 µM) | 8 (≈ 21 µM) | 128 (≈ 337 µM) | 350 | 2 (≈ 5.26 µM) | 256 (≈ 673 µM) |
| NC(=O)OC[C@H](O)[C@@H](O)[C@H](N)C(=O)N[C@H](C(=O)O)[C@H]1O[C@@H](n2cc(CO)c(=O)[nH]c2=O)[C@H](O)[C@@H]1O [POLYOXIN B] | 87.5 | 2 (≈ 3.94 µM) |  |  |  |  | 4 (≈ 7.88 µM) | 2 (≈ 3.94 µM) | 4 (≈ 7.88 µM) |  | 90 | 4 (≈ 7.88 µM) |  |
| Cc1cc(C)cc(NC(=O)/C=C/C(=O)NC2Cc3ccccc3NC2=O)c1 (centres undefined) | 71.5 | 4 (≈ 11 µM) | 256 (≈ 704 µM) | 256 (≈ 704 µM) | 256 (≈ 704 µM) | 512 (≈ 1410 µM) | 2 (≈ 5.5 µM) | 2 (≈ 5.5 µM) | 16 (≈ 44 µM) | 128 (≈ 352 µM) | 190 | 1 (≈ 2.75 µM) | 512 (≈ 1410 µM) |
| O=C(/C=C/C(=O)NC1Cc2ccccc2NC1=O)Nc1ccccc1[N+](=O)[O-] (centres undefined) | 53.3 | 4 (≈ 10.5 µM) | 256 (≈ 673 µM) | 256 (≈ 673 µM) | 256 (≈ 673 µM) | 256 (≈ 673 µM) | 2 (≈ 5.26 µM) | 8 (≈ 21 µM) | 4 (≈ 10.5 µM) | 128 (≈ 337 µM) | 320 | 4 (≈ 10.5 µM) | 256 (≈ 673 µM) |
| O=C(/C=C/C(=O)NC1Cc2ccccc2NC1=O)Nc1ccc(F)cc1 (centres undefined) | 51.2 | 2 (≈ 5.66 µM) | 256 (≈ 724 µM) | 512 (≈ 1450 µM) | 256 (≈ 724 µM) | 256 (≈ 724 µM) | 2 (≈ 5.66 µM) | 4 (≈ 11.3 µM) | 8 (≈ 22.6 µM) | 128 (≈ 362 µM) | 340 | 8 (≈ 22.6 µM) | 512 (≈ 1450 µM) |
| COc1ccc(NC(=O)/C=C/C(=O)NC2Cc3ccccc3NC2=O)cc1 (centres undefined) | 74.6 | 2 (≈ 5.47 µM) | 512 (≈ 1400 µM) | 256 (≈ 701 µM) | 512 (≈ 1400 µM) | 256 (≈ 701 µM) | 1 (≈ 2.74 µM) | 4 (≈ 10.9 µM) | 16 (≈ 43.8 µM) | 128 (≈ 350 µM) | 210 | 2 (≈ 5.47 µM) | 256 (≈ 701 µM) |
| O=C(/C=C/C(=O)NC1Cc2ccccc2NC1=O)Nc1ccc(F)c(F)c1 (centres undefined) | 66.5 | 4 (≈ 10.8 µM) | 512 (≈ 1380 µM) | 512 (≈ 1380 µM) | 512 (≈ 1380 µM) | 512 (≈ 1380 µM) | 2 (≈ 5.39 µM) | 8 (≈ 21.5 µM) | 16 (≈ 43.1 µM) | 256 (≈ 689 µM) | 340 | 8 (≈ 21.5 µM) | 512 (≈ 1380 µM) |
| O=C(/C=C/C(=O)NC1Cc2ccccc2NC1=O)Nc1cccc(Br)c1 (centres undefined) | 45.2 | 2 (≈ 4.83 µM) | 256 (≈ 618 µM) | 256 (≈ 618 µM) | 256 (≈ 618 µM) | 256 (≈ 618 µM) | 1 (≈ 2.41 µM) | 4 (≈ 9.66 µM) | 32 (≈ 77.2 µM) | 128 (≈ 309 µM) |  | 4 (≈ 9.66 µM) | 512 (≈ 1240 µM) |
| Cc1ccccc1NC(=O)/C=C/C(=O)NC1Cc2ccccc2NC1=O (centres undefined) | 67.3 | 1 (≈ 2.86 µM) | 256 (≈ 733 µM) | 512 (≈ 1470 µM) | 512 (≈ 1470 µM) | 256 (≈ 733 µM) | 2 (≈ 5.72 µM) | 4 (≈ 11.4 µM) | 16 (≈ 45.8 µM) | 128 (≈ 366 µM) | 380 | 4 (≈ 11.4 µM) | 256 (≈ 733 µM) |
| Cc1ccc(NC(=O)/C=C/C(=O)NC2Cc3ccccc3NC2=O)cc1 (centres undefined) | 58.7 | 4 (≈ 11.4 µM) | 256 (≈ 733 µM) | 512 (≈ 1470 µM) | 512 (≈ 1470 µM) | 256 (≈ 733 µM) | 2 (≈ 5.72 µM) | 4 (≈ 11.4 µM) | 16 (≈ 45.8 µM) | 128 (≈ 366 µM) | 260 | 4 (≈ 11.4 µM) | 256 (≈ 733 µM) |
| O=C(/C=C/C(=O)NC1Cc2ccccc2NC1=O)Nc1ccccc1Br (centres undefined) | 39.9 | 4 (≈ 9.66 µM) | 512 (≈ 1240 µM) | 512 (≈ 1240 µM) | 512 (≈ 1240 µM) | 512 (≈ 1240 µM) | 2 (≈ 4.83 µM) | 8 (≈ 19.3 µM) | 32 (≈ 77.2 µM) | 128 (≈ 309 µM) |  | 2 (≈ 4.83 µM) | 256 (≈ 618 µM) |
| O=C(/C=C/C(=O)NC1Cc2ccccc2NC1=O)Nc1cccc([N+](=O)[O-])c1 (centres undefined) | 49.3 | 4 (≈ 10.5 µM) | 128 (≈ 337 µM) | 256 (≈ 673 µM) | 512 (≈ 1350 µM) | 256 (≈ 673 µM) | 2 (≈ 5.26 µM) | 8 (≈ 21 µM) | 4 (≈ 10.5 µM) | 128 (≈ 337 µM) |  | 4 (≈ 10.5 µM) | 256 (≈ 673 µM) |
| O=C(/C=C/C(=O)NC1Cc2ccccc2NC1=O)Nc1ccc(Br)cc1 (centres undefined) | 40.3 | 2 (≈ 4.83 µM) | 512 (≈ 1240 µM) | 512 (≈ 1240 µM) | 512 (≈ 1240 µM) | 512 (≈ 1240 µM) | 2 (≈ 4.83 µM) | 4 (≈ 9.66 µM) | 16 (≈ 38.6 µM) | 128 (≈ 309 µM) |  | 4 (≈ 9.66 µM) | 256 (≈ 618 µM) |
